Source: PubChem (The Scripps Research Institute Molecular Screening Center)
Rows were chosen to be rich in hits. Some 2.5% of all compounds tested hit in one or more screens of this group.
rCAG binder – r(CAG) repeat RNA binding; 370,000 tested, 1.3% active; AID 651821; TO-PRO-1 dye displacement fluorescence; inhibition, % at 3 µM;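 active = inhibition above the plate cutoff, the mean of all test compounds on that plate plus 3 SD, cut at about 35% in these data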;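 also: higher means more dye released from RNA so lower well fluorescence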
SIAE inh – blocks human sialic acid acetylesterase. Q9HAT2. SIAE FP-Rh probe binding, fluorescence polarization. inhibition, % at 9.66 µM. 370,000 tested, 0.69% active;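 active = inhibition above a cutoff: mean of compounds within the control limits plus 3 SD of those, cut at about 17% in these data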
HTRA1 inhibitor – HTRA1 (human) protease inhibition | Q92743 | recombinant HTRA1, FP-rhodamine activity-based probe, fluorescence polarization | inhibition, % at 5.96 µM | 340,000 tested, 0.5% active; in the data active = inhibition above about 36%
Target sequence (Q92743 whole entry, looked up): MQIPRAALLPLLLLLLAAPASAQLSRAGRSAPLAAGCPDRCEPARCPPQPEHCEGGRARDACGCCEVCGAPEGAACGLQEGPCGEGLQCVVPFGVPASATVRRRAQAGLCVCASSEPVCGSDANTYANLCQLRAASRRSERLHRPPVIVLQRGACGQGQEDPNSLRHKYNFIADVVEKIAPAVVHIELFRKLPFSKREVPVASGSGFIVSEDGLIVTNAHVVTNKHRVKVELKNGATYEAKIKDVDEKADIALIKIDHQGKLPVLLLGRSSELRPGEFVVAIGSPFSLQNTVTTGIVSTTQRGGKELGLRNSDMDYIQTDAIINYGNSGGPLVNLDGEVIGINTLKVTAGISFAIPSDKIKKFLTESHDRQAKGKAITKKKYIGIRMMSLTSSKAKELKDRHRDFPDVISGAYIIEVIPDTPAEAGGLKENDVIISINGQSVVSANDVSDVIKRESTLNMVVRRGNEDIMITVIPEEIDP
ABHD4 inh – ABHD4 (mouse) inhibition, primary FP screen; 370,000 tested, 0.54% active; Q8VD66; inhibition, % at 8.92 µM; purified mABHD4, FP-Rh probe fluorescence polarization;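 active = inhibition exceeding the mean over every tested compound plus 3 SD, cut at about 30% in these data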
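Assay system: mABHD4 protein; medium: HEPES pH 7.0, NaCl, Pluronic buffer; dosing: 8.92 µM, single dose; schedule: 45 min + 60 min at 25 °C; signal: FP readout, ex 525 nm / em 598 nm; read-out: normalized percent inhibition of probe labeling; repeats: single replicate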
TCR CD3 inh – blocks the human TCR-CD3 interaction; TAMRA-labeled TCR probe fluorescence, biochemical; 360,000 tested, 0.37% active; AID 651800; inhibition, % at 9.4 µM; in the data active = inhibition above about 19%;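 also: recombinant mutant TCR 2C K166C tagged with TAMRA read by polarization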
SIAE confirm – human SIAE inhibition, confirmation. SIAE FP-Rh activity-based probe, fluorescence polarization. AID 1117263. shares compounds with SIAE inh. inhibition, % at 9.66 µM. 2,300 tested, 13% active;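 active = mean inhibition of the replicates above the hit cutoff set in the primary screen, cut at about 17% in these data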;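 also: inhibitors lower polarization as more probe stays unbound to SIAE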
Large screens that a line does not name were inactive (follow-up assays come after a bar, where shown).

CC[n+]1ccc(C[n+]2ccccc2)c2ccccc21	SIAE inh 20.2 | SIAE confirm 21.6
FC(F)(F)C(F)(F)c1nnc2ccc(-n3ccnc3)nn12	SIAE inh 17 | SIAE confirm inactive
C=CCNC(=O)C(=O)NCC1CCCN1S(=O)(=O)c1cccs1 (centres undefined)	SIAE inh 19.8 | SIAE confirm inactive
Cc1ccc(CN2CCN(Cc3cc(=O)c4ccccc4[nH]3)CC2CCO)o1 (centres undefined)	SIAE inh 17 | SIAE confirm inactive
COc1cc2ncnc(NCCCN3CCOCC3)c2cc1OC	SIAE inh 38 | SIAE confirm inactive
CC(C)=NNc1cc([N+](=O)[O-])cc2c1C(=O)N(C)S2=O (centres undefined)	SIAE inh 17 | SIAE confirm inactive
COc1ccc(CCNC(=O)Cc2cccs2)cc1	none
COc1ccccc1CCC(=O)OCC(=O)N1c2ccccc2NC(=O)C1(C)C	SIAE inh 21 | SIAE confirm inactive
CCOC(=O)C1(c2nc(N)cs2)COC(=O)C1 (centres undefined)	none
O=C1CCC(=O)N1c1ccccc1OS(=O)(=O)c1ccccc1	none
Nc1ncnc2c1ncn2[C@@H]1O[C@H](C(=O)N2CCC[C@@H]2C(=O)OCc2ccccc2)[C@@H](O)[C@H]1O	SIAE inh 28.0 (no result: HTRA1 inhibitor) | SIAE confirm 19.4
O=C(O)CC1(CC(=O)NCc2ccc(C(F)(F)F)cc2)CCCCC1	none
CCN(CC(=O)c1c(N)n(C)c(=O)n(C)c1=O)c1cccc2ccccc12	SIAE inh 20 | SIAE confirm inactive
COc1ccc(/C=N/NC(=O)c2cccc(NC(=O)c3ccc(F)cc3)c2)c(C(=O)O)c1OC	none
O=S(=O)(Nc1ccc(S(=O)(=O)Nc2ncccn2)cc1)c1ccc(Cl)cc1	none
COc1ccc(OC)c(NC(=O)CSc2nc3[nH]c(=O)cc(O)c3s2)c1	SIAE inh 19 | SIAE confirm inactive
CC(C)CCn1c(COc2ccccc2)n[nH]c1=S	SIAE inh 20 | SIAE confirm inactive
C/C(=N/NC(=O)c1ccc(C(C)(C)C)cc1)c1cccnc1	none (no result: HTRA1 inhibitor)
COc1cc(/C=N/NC(=O)c2ccncc2)ccc1OCCN1CCCCC1	none
COc1cc(/C=C(/C#N)c2ccc(C)cc2)ccc1Oc1ccc([N+](=O)[O-])cn1	SIAE inh 34.7 | SIAE confirm inactive
O=C(CSc1nc2ncc(Br)cc2[nH]1)c1ccc([N+](=O)[O-])cc1	none
Cc1ccc(S(=O)(=O)NC(=O)c2cc(C)n(C3CC3)c2C)cc1	SIAE inh 24 | SIAE confirm inactive
Cc1ccc(NC2=C/C(=N/S(=O)(=O)c3cccs3)c3ccccc3C2=O)cc1	none
CSCCC(NC(=O)c1cncc(Br)c1)C(=O)O (centres undefined)	none
O=C1CCN(Cc2ccc(O)cc2)CCN1[C@H](CO)Cc1ccccc1	SIAE inh 18 | SIAE confirm inactive
CC(C)=CCC(C)(C)CNC(=O)NC1CCCCC1	SIAE inh 20.1 | SIAE confirm inactive
O=P(c1ccccc1)(c1ccccc1)C(O)c1ccncc1 (centres undefined)	SIAE inh 24 | SIAE confirm inactive
O=S(=O)(Nc1nc2ccccc2nc1Cl)c1ccccc1C(F)(F)F	none
O=C(Nc1ccc(Br)cc1)c1cccc(S(=O)(=O)Nc2ccccn2)c1	none
O=C(N/N=C/c1ccccn1)c1ccccc1	none
CCS(=O)(=O)Nc1ccc2c(c1)C(=O)N(C)[C@@H]1CC[C@H](CC(=O)NCCCN3CCOCC3)O[C@H]1CO2	SIAE inh 18.1 (no result: HTRA1 inhibitor, TCR CD3 inh) | SIAE confirm 18.8
Cn1cccc1-c1nc2ccccc2n1Cc1ccccc1	none
O=S(=O)(NCC(Nc1ccc(Cl)cc1)c1ccccc1)c1ccc(Cl)cc1 (centres undefined)	SIAE inh 19 | SIAE confirm inactive
Cc1cccc(C)c1OCC(=O)NNC(=O)CCNC(=O)c1ccc(Br)cc1	none
O=C(COC(=O)[C@@H]1CCCN1S(=O)(=O)c1ccc(Cl)cc1)NC12CC3CC(CC(C3)C1)C2	none
CC(C)(Oc1ccc(Cl)cc1)C(=O)O/N=C(\N)c1ccncc1	SIAE inh 18 | SIAE confirm inactive
CCC(c1nnc(SCC(=O)NC2CCCCC2)n1Cc1ccccc1)N(C)C (centres undefined)	SIAE inh 19 | SIAE confirm inactive
O=C(CSc1nc2ccccc2s1)NCCCN1CCOCC1	none
Cc1cc(C)cc(N2C(=O)C3C4C=CC(C4)C3C2=O)c1 (centres undefined)	SIAE inh 18.6 | SIAE confirm inactive
CN(CC(=O)NNC(=O)c1cccnc1)S(=O)(=O)c1cc(Cl)ccc1Cl	none
COc1ccc(OC)c(S(=O)(=O)NCC(c2ccco2)N2CCc3ccccc32)c1 (centres undefined)	SIAE inh 18 | SIAE confirm inactive
COc1ccc(/C=C/C(=O)NC(=S)NNC(=O)c2cnccn2)cc1	none
O=C1[C@@H]2CSCN2C(=O)CN1Cc1ccccc1F	SIAE inh 19 | SIAE confirm inactive
O=C(CN1NS(=O)(=O)c2ccccc2C1=O)Nc1ccccc1OC(F)F	SIAE inh 19 | SIAE confirm inactive
COc1ccc(CCNS(=O)(=O)c2ccc(S(=O)(=O)N3CCCC3)cc2)cc1OC	none
CCCCOc1ccccc1C(=O)NNC(=S)NC(=O)c1ccccc1[N+](=O)[O-]	none
C=CCOc1ccccc1CNc1ccccc1C	SIAE inh 20 | SIAE confirm inactive
O=C(COC(=O)c1cc(S(=O)(=O)N2CCOCC2)ccc1O)Nc1ccc2c(c1)OCO2	none
Cc1ccc(NC(=O)Nc2ccccc2F)cc1S(=O)(=O)N1CCOCC1	none
CCCCc1ccc(C2C3=C(CC(C)(C)CC3=O)NC3=C2C(=O)c2ccccc23)cc1 (centres undefined)	SIAE inh 18.7 | SIAE confirm inactive
CN(C)S(=O)(=O)c1cccc(C(=O)Nc2ccc(N3CCOCC3)cc2)c1	none
CC(C)(C)NC(=O)Cn1cc(C#N)c2cc(Br)ccc21	none
Cc1ccc(NC(=O)C2CCN(S(=O)(=O)c3cccs3)CC2)cc1	none
CCOc1ccc(NC(=O)NCc2ccccn2)cc1	SIAE inh 20 | SIAE confirm inactive
CCc1cc2c(=O)c(-c3nc4ccccc4n3C)c(C)oc2cc1OC(C)=O	none
O=[N+]([O-])c1ccc2c(c1)C=C1CCCCC1(N1CCCC1)O2 (centres undefined)	SIAE inh 21.4 | SIAE confirm inactive
O=C(NCC1CC1)c1ccc(Nc2nc3ccc(Br)cc3[nH]2)cc1	SIAE inh 25 | SIAE confirm inactive
CC1=C(C(=O)N2CCCC(C(=O)c3cccc4ccccc34)C2)OCCO1 (centres undefined)	none
